Screens (PubChem)
MrgX1 agonist = human MrgX1 receptor agonism, primary screen; Q96LB2; MrgX1-HEK293 cells, Fluo-4 calcium fluorescence, agonist mode; hits give high values; B-score at 10 µM; hit rate 0.44% among 310,000;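 active = calcium response B-score plate-corrected fluorescence ratio at least 3 library SD, with starting fluorescence B-score inside 5 SD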
Target sequence (Q96LB2 whole entry, looked up): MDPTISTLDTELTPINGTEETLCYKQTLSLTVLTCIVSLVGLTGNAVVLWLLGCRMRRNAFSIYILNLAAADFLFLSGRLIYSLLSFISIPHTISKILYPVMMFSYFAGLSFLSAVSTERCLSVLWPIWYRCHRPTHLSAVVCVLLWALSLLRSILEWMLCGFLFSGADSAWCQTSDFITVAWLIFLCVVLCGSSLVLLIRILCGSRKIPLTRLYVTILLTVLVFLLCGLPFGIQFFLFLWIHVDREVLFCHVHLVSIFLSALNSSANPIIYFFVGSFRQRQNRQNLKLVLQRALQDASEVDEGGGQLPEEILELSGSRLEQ
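System: HEK293 cells stably expressing human MrgX1 receptor; Dosing: test compound in the initial addition of three; Schedule: overnight plating, then 30 min 37 °C plus 30 min room-temperature dye loading; Detection: kinetic calcium dye fluorescence, Fluo-4 NW; Controls: per-plate positive and negative controls for Z′ factor.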
RGS4 act = potentiators or activators of RGS4. HEK293 M3R/inducible RGS4, carbachol calcium flux Fluo4; hits give low values. B-score at 10 µM. hit rate 0.92% among 310,000;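 active = B-score of the integrated calcium signal more than 4 SD below the library mean, with starting fluorescence not abnormally high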;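 also: negative B-score means reduced calcium response which marks RGS4 activation or potentiation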
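Material: Inducible-RGS4 HEK293 cells carrying M3 receptor; also added: carbachol at ECmax as muscarinic agonist stimulus; incubation: compound preincubation 20 min at room temperature before agonist; signal: Fluo4-AM (2 µM) calcium-flux fluorescence, kinetic read; measure: integrated calcium ratio converted to B score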
MrgX1 antagonist = blocks BAM8-22 activation of human MrgX1 receptor. Q96LB2. hit rate 1.3% among 310,000. B-score at 10 µM. MRGX1-HEK293 calcium flux, Fluo-4, BAM8-22 antagonism; hits give low values;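 active = calcium-response B-score plate-corrected more than 3 library SD below zero, starting fluorescence within 5 deviations, no agonist response on first addition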;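 also: peak minus trough fluorescence over baseline after final BAM8-22 challenge near maximal dose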
MrgX1 allo act = human MrgX1 positive allosteric modulation, primary screen. Q96LB2. AID 588675. MrgX1-HEK293, Fluo-4 calcium flux, FDSS; hits give high values. hit rate 0.63% among 310,000. B-score at 10 µM;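 active = plate-corrected calcium response at least 3 library SD above typical, normal starting fluorescence, not activating the receptor alone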;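 also: compound read alongside a low EC10 to EC30 dose of BAM8-22 agonist; peak minus trough fluorescence over baseline measured at the second addition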
RGS4 inh = inhibitors of human RGS4; B-score at 10 µM; hit rate 0.45% among 310,000; HEK293 M3R/RGS4 inducible, Fluo-4 calcium flux; hits give high values; triggered by carbachol at its EC20; AID 463165; P49798;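 active = B-score, a plate-corrected calcium signal, over three deviations above library mean, with baseline fluorescence within five deviations of library mean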;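 also: RGS4 expression induced by doxycycline in cells with stable M3 receptor; B-score is computed from the integrated fluorescence ratio over baseline after carbachol; higher B-score means a larger calcium signal and so more RGS4 inhibition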
Target sequence (P49798 whole entry, looked up): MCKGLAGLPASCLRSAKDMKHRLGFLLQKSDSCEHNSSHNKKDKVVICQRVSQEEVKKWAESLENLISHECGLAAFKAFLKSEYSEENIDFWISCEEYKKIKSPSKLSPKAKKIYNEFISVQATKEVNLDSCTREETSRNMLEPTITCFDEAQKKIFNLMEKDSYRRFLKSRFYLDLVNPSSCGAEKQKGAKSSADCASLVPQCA
MrgX1 ant reconf = confirmation of human MrgX1 receptor antagonists; shares compounds with MrgX1 antagonist; MrgX1-HEK293, BAM8-22 calcium flux, Fluo-4; hits give low values; remaining BAM8-22 calcium response % of control (hits give low values), % at 10 µM; hit rate 19% among 2,300; AID 602420;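 active = remaining agonist calcium response no higher than 100% minus 3 SD of agonist-only control wells, with starting fluorescence near control levels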;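 also: agonist BAM8-22 given at a near maximal EC90 to ECmax level; peak minus minimum fluorescence divided by baseline after agonist addition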
HEK293 Ca flux = MrgX1 antagonist counter-screen hit in parental HEK293 cells; shares compounds with MrgX1 antagonist; Fluo-4 calcium fluorescence, FDSS; fluorescence ratio F(max-min)/F0 at 10 µM; hit rate 2% among 4,000;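 active = duplicate-averaged calcium fluorescence ratio at least three times the standard deviation of buffer wells, a nonspecific response in parental cells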
HEK293 Ca counter = counter-screen for MrgX1 allosteric activators: effect in parental HEK293 cells; hit rate 0.4% among 4,000; fluorescence ratio F(max-min)/F0 at 10 µM; shares compounds with MrgX1 antagonist; parental HEK293 calcium flux, Fluo-4 fluorescence ratio; hits give high values;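 active = calcium fluorescence ratio, averaged over duplicates, at least 3 SD of the buffer-well ratio, meaning a nonspecific response in receptor-free cells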;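 also: untransfected parental HEK293 lacking MrgX1 used as counterscreen for MrgX1 allosteric activators; fluorescence change taken during the second addition on a kinetic imager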
HEK293 Ca cntr2 = counter-screen for MrgX1 activators: effect in parental HEK293 cells; shares compounds with MrgX1 antagonist; Fluo-4 calcium fluorescence (FDSS); hits give high values; fluorescence ratio F(max-min)/F0 at 10 µM; hit rate 8.7% among 4,000; AID 624115;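 active = calcium fluorescence ratio at least three times the spread of buffer wells, meaning a non-specific response in parental cells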
Hits are given with their value. This is a sample that favours compounds with a hit; in the whole collection about 3.5% have one here.

Screening CCN1C(=O)c2cccc3c(S(=O)(=O)Nc4ccccc4)ccc1c23 returned MrgX1 agonist inactive, RGS4 act inactive, MrgX1 antagonist -6.9, MrgX1 allo act inactive, RGS4 inh inactive, MrgX1 ant reconf inactive, HEK293 Ca flux inactive, HEK293 Ca counter inactive and HEK293 Ca cntr2 inactive.
`COc1ccc(-c2nnc(SCC(=O)NCc3ccco3)n2C)cc1` gave MrgX1 agonist inactive, RGS4 act inactive, MrgX1 antagonist inactive, MrgX1 allo act inactive and RGS4 inh inactive.
`CN(C)C(CNC(=O)c1ccc(NS(=O)(=O)c2ccc(F)cc2)cc1)c1ccco1` (stereo not drawn) gave MrgX1 agonist inactive, RGS4 act inactive, MrgX1 antagonist -6.1, MrgX1 allo act inactive, RGS4 inh inactive, MrgX1 ant reconf inactive, HEK293 Ca flux inactive, HEK293 Ca counter inactive and HEK293 Ca cntr2 inactive.
Screening COc1ccc(NC(=O)CSc2nnc(NC(=O)C3CCC3)s2)c(OC)c1 returned MrgX1 agonist inactive, RGS4 act inactive, MrgX1 antagonist inactive, MrgX1 allo act inactive and RGS4 inh inactive.
`CCOC(=O)c1ccc(NC(=O)c2ccc(C)c(S(=O)(=O)N3CCOCC3)c2)cc1` gave MrgX1 agonist inactive, RGS4 act inactive, MrgX1 antagonist -10.9, MrgX1 allo act inactive, RGS4 inh inactive, MrgX1 ant reconf 21.3%, HEK293 Ca flux inactive, HEK293 Ca counter inactive and HEK293 Ca cntr2 inactive.
`COCC(C)NC(=O)c1cc(-c2ccc(O)cc2)on1` (stereo not drawn) gave MrgX1 agonist inactive, RGS4 act inactive, MrgX1 antagonist -6, MrgX1 allo act inactive, RGS4 inh inactive, MrgX1 ant reconf inactive, HEK293 Ca flux inactive, HEK293 Ca counter inactive and HEK293 Ca cntr2 inactive.
`O=C(OCn1nnc2ccccc2c1=O)C1CCCCC1` gave MrgX1 agonist inactive, RGS4 act inactive, MrgX1 antagonist -10.3, MrgX1 allo act inactive, RGS4 inh inactive, MrgX1 ant reconf inactive, HEK293 Ca flux inactive, HEK293 Ca counter inactive and HEK293 Ca cntr2 inactive.
`COc1cc(NC(=O)CCc2nnc3ccc(N4CCN(C)CC4)nn23)cc(OC)c1` gave MrgX1 agonist inactive, RGS4 act inactive, MrgX1 antagonist inactive, MrgX1 allo act inactive and RGS4 inh inactive.
O=C(CSc1nnc(NC(=O)c2c(F)cccc2F)s1)Nc1ccc(F)cc1 was read as MrgX1 agonist inactive, RGS4 act inactive, MrgX1 antagonist -6.2, MrgX1 allo act inactive, RGS4 inh inactive, MrgX1 ant reconf inactive, HEK293 Ca flux inactive, HEK293 Ca counter inactive and HEK293 Ca cntr2 inactive.
For N#CCSc1n[nH]c2nc3c(c(=O)n12)C1(CCCCC1)Cc1ccccc1-3 the results were MrgX1 agonist inactive, RGS4 act inactive, MrgX1 antagonist inactive, MrgX1 allo act inactive and RGS4 inh inactive.
For C=CCn1c(N2CCCC2)nc2c1c(=O)[nH]c(=O)n2C the results were MrgX1 agonist inactive, RGS4 act inactive, MrgX1 antagonist -8.69, MrgX1 allo act inactive, RGS4 inh inactive, MrgX1 ant reconf inactive, HEK293 Ca flux inactive, HEK293 Ca counter inactive and HEK293 Ca cntr2 inactive.
Screening CCCCC1=NN(C(=O)c2cccnc2)C(O)(C(F)(F)F)C1 (stereo not drawn) returned MrgX1 agonist inactive, RGS4 act inactive, MrgX1 antagonist inactive, MrgX1 allo act inactive and RGS4 inh inactive.
`COC(=O)c1ccc(C2SCC(=O)N2Cc2ccccc2)cc1` (stereo not drawn) gave MrgX1 agonist inactive, RGS4 act inactive, MrgX1 antagonist inactive, MrgX1 allo act inactive and RGS4 inh inactive.
Screening COc1ccc(C(=O)Oc2ccc3c(C)cc(=O)oc3c2C(C)=O)cc1 returned MrgX1 agonist inactive, RGS4 act inactive, MrgX1 antagonist -4.6, MrgX1 allo act inactive, RGS4 inh inactive, MrgX1 ant reconf inactive, HEK293 Ca flux inactive, HEK293 Ca counter inactive and HEK293 Ca cntr2 inactive.
COC(=O)C1=C(CN2CCSCC2)NC(=O)NC1c1cc(C)ccc1C (stereo not drawn) was read as MrgX1 agonist inactive, RGS4 act inactive, MrgX1 antagonist -5.6, MrgX1 allo act inactive, RGS4 inh inactive, MrgX1 ant reconf inactive, HEK293 Ca flux inactive, HEK293 Ca counter inactive and HEK293 Ca cntr2 inactive.
Cn1nc(C(=O)Nc2cccc(Cl)c2)cc1C(=O)Nc1cccc(Cl)c1 was read as MrgX1 agonist inactive, RGS4 act inactive, MrgX1 antagonist -4.8, MrgX1 allo act inactive, RGS4 inh inactive, MrgX1 ant reconf inactive, HEK293 Ca flux inactive, HEK293 Ca counter inactive and HEK293 Ca cntr2 inactive.
For O=C1c2ccccc2OC2(C=Cc3ccccc3O2)N1Cc1ccccc1 (stereo not drawn) the results were MrgX1 agonist inactive, RGS4 act inactive, MrgX1 antagonist -5, MrgX1 allo act inactive, RGS4 inh inactive, MrgX1 ant reconf inactive, HEK293 Ca flux inactive, HEK293 Ca counter inactive and HEK293 Ca cntr2 inactive.
Screening CCOC(=O)c1c(-c2ccccc2)csc1NC(=O)CSc1nnc(C)s1 returned MrgX1 agonist inactive, RGS4 act inactive, MrgX1 antagonist inactive, MrgX1 allo act inactive and RGS4 inh inactive.
`O=C(CCN1CCN(c2ccc([N+](=O)[O-])cc2)CC1)c1ccc(Cl)cc1` gave MrgX1 agonist inactive, RGS4 act inactive, MrgX1 antagonist inactive, MrgX1 allo act inactive and RGS4 inh inactive.
Screening Cc1nnc(SCC(=O)N(Cc2ccccc2)C(C)(C)C)[nH]c1=O returned MrgX1 agonist inactive, RGS4 act inactive, MrgX1 antagonist -4.57, MrgX1 allo act inactive, RGS4 inh inactive, MrgX1 ant reconf inactive, HEK293 Ca flux inactive, HEK293 Ca counter inactive and HEK293 Ca cntr2 inactive.
`CC(C)C(C)NC(=O)COC(=O)c1cccc(C(=O)OCC(=O)NC(C)C(C)C)n1` (stereo not drawn) gave MrgX1 agonist inactive, RGS4 act inactive, MrgX1 antagonist inactive, MrgX1 allo act inactive and RGS4 inh inactive.
CN(C)c1nc(N(C)C)nc(N(C#N)CN2C(=O)c3ccccc3C2=O)n1 was read as MrgX1 agonist inactive, RGS4 act inactive, MrgX1 antagonist inactive, MrgX1 allo act inactive and RGS4 inh inactive.
O=C(Nc1cccc(C(F)(F)F)c1)c1cccc(NS(=O)(=O)c2ccc(O)c(C(=O)O)c2)c1 was read as MrgX1 agonist inactive, RGS4 act inactive, MrgX1 antagonist inactive, MrgX1 allo act inactive and RGS4 inh inactive.
